Compound activity deposited in PubChem by several laboratories.
GRK2 aptamer HTS: human GRK2 inhibition via aptamer displacement | AID 488847 | inhibition of aptamer binding, % at 10 µM | bead flow cytometry, FAM-aptamer displacement from GRK2 | P25098 | 0.59% of 330,000 active;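 active = inhibition of aptamer binding above 40%, roughly 3 SD of noise, on plates passing a quality check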;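 also: median bead fluorescence of bound FAM aptamer so fluorescent compounds give negative values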
SR-BI DiI-HDL act: enhances SR-BI lipid uptake from DiI-HDL; CHO ldlA[mSR-BI] cells, DiI-HDL uptake fluorescence, 3 h; 100 = double the neutral-control signal; activation, % at 12.5 µM; 0.096% of 320,000 active; AID 504775;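 active = mean replicate activation of at least 60% and every replicate at or above 60%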;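 also: 0% = median plate neutral-control signal and 100% = twice that signal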
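System: CHO ldlA[mSR-BI] cells / Medium: HEPES-buffered (25 mM, pH 7.4) F12 plus 0.5% BSA / Probe or stimulus: labelled HDL, 10 µg/mL / Doses: single compound concentration, delivered by pin transfer / Schedule: 3 h, 37 °C / Measured by: DiI fluorescence, bottom read / Measure: cell-associated DiI fluorescence as measure of HDL uptake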
Rin1-Abl PPI inh: human Rin1-Abl interaction inhibition; P00519+Q13671; TR-FRET Rin1/Abl binding, biochemical; inhibition, % at 7.35 µM; 0.4% of 360,000 active; in the data active = inhibition above about 5%, passing the limit was not always enough
SR-BI DiI inh: blocks mouse SR-BI lipid uptake from DiI-HDL; ldlA[mSR-BI] CHO cells, DiI-HDL uptake fluorescence, 3 h; AID 488896; inhibition, % at 12.5 µM; 0.96% of 320,000 active;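 active = mean replicate inhibition of at least 70% and a set share of replicates each scoring 70 or more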;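 also: 0% = median of neutral control wells and 100% = median of positive control wells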
Target sequence (Q61009 whole entry, looked up): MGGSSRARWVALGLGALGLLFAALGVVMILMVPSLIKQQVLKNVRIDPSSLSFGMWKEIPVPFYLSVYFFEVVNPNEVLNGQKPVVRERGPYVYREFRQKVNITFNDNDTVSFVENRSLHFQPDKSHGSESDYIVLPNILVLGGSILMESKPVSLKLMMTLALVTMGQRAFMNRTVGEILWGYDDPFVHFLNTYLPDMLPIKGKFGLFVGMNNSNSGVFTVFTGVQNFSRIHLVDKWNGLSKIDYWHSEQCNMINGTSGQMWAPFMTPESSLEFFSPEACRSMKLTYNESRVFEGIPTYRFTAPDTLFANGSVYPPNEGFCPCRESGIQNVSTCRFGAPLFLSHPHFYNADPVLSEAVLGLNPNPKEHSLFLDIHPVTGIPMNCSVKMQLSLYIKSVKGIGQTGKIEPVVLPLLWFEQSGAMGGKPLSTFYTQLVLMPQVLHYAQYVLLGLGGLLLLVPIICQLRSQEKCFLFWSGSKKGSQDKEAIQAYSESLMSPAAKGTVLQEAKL
GRK2 CP1: human GRK2 inhibition confirmation, cherry pick 1. shares compounds with GRK2 aptamer HTS. bead-bound GRK2, FAM-aptamer displacement, flow cytometry. aptamer displacement, % at 10 µM. 4% of 2,000 active;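 active = aptamer displacement above 40%, near three times the noise of non-fluorescent compounds, on plates passing quality checks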;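 also: negative values mostly reflect intrinsic compound fluorescence rather than true enhancement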
FAM quench CP1: aptamer fluorescence quenching in GRK2 counter-screen; shares compounds with GRK2 aptamer HTS; Carboxyfluorescein RNA aptamer on beads, flow cytometry quenching; stronger effect = lower value; fluorescence response (% of DMSO), % at 10 µM; 2,000 tested, under 10 active; AID 504580;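 active = compounds that quench the bead-bound fluorescent RNA probe, cutting fluorescence to under half of the solvent control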;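 also: counterscreen run without GRK2 so only probe quenching by compound is measured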
GRK2 CP2: human GRK2 inhibition confirmation, cherry pick 2 | shares compounds with GRK2 aptamer HTS | bead-bound GRK2, FAM-aptamer displacement, flow cytometry | inhibition of aptamer binding, % at 10 µM | 360 tested, under 10 active;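 active = inhibition of aptamer binding above 40%, about triple the noise seen with nonglowing compounds, on plates passing quality control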;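 also: negative values mostly come from compounds that fluoresce themselves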
FAM quench SP: quenches fluorescent RNA aptamer, GRK2 hit artifact; AID 588494; fluorescence response vs DMSO, % at 10 µM; shares compounds with GRK2 aptamer HTS; 360 tested, under 10 active; carboxyfluorescein RNA aptamer beads, flow cytometry quenching; stronger effect = lower value;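 active = response vs DMSO under 50%, meaning signal dropped by over half, treated as fluorescence quencher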;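 also: labelled aptamer on streptavidin beads without GRK2 as a quench counter-screen; 100% = bead fluorescence of DMSO wells and lower means quenching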
* hit, by the source's call; u = inconclusive; x = no result shown. Hits are enriched below; roughly 1.9% of the tested compounds scored in any of these assays.

SMILES	GRK2 aptamer HTS	SR-BI DiI-HDL act	Rin1-Abl PPI inh	SR-BI DiI inh	GRK2 CP1	FAM quench CP1	others
CC1=C(C(=O)O)CC(S(=O)(=O)O)C1(C)C (stereo not drawn)	x	10	2	-10	x	x
O=C(Nc1ccccc1)C1Cc2c(-c3ccc4c(c3)OCO4)ccnc2O1 (stereo not drawn)	x	x	0	x	x	x
COc1ccccc1C=NNC(=O)c1ccncc1	x	-7	2	7	x	x
Cc1ccc(C2(c3ccccc3)NC(=O)N(CC(=O)NC3(C#N)CCCC3)C2=O)cc1C (stereo not drawn)	0	12	-6	-12	x	x
CCc1ccc(Nc2nnc(SCC(=O)NC(=O)CN3CCCC3=O)s2)cc1	45*	-19	2	19	19	102
CC(Oc1ccccc1)C(=O)Nc1nnc(S(=O)(=O)Nc2ccccc2)s1 (stereo not drawn)	3	0	-2	0	x	x
CCCc1ccc(OCc2ccc(C(=O)N3CCN(c4ccccn4)CC3)o2)c(OC)c1	47*	-32	3	32	2	96
O=C1[C@@H]2Cc3c([nH]c4ccccc34)C(c3ccccc3)N2C(=O)CN1C1CCN(Cc2ccccc2)CC1 (stereo partly drawn)	0	-10	-2	10	-2	112
O=[N+]([O-])c1ccc(N2CCN(c3cccc(Cl)c3)CC2)nc1	11	-45	1	45	5	115
Cn1cnnc1SCC(=O)Nc1ccc(N2CCCCC2)cc1	0	-7	1	7	x	x
O=C(O)CCn1c(-c2ccccn2)nc2ccccc21	27	-18	0	18	4	95
C[C@H](CO)N1C[C@H](C)[C@H](CN(C)C(=O)Nc2cccc(C(F)(F)F)c2)OCc2cnnn2CCCC1=O	x	x	-2	x	x	x
CC(C)CCNC(=O)C1CCN(c2nnc(-n3cccc3)s2)CC1	3	3	2	-3	x	x
CN(CCc1ccccc1)c1cc2c(c3c1ccn3C)C1CCC2C1 (stereo not drawn)	x	x	3	x	x	x
CCOC(=O)c1c(C)n2c3c(cc(C)cc13)CCC2	86*	14	0	-14	-2	92
Cc1nc2cccc(C(=O)Oc3ccc([N+](=O)[O-])cc3)c2o1	7	16	-4	-16	x	x
COc1ccccc1NC(=O)c1cc(-c2cc(OC)c(OC)c(OC)c2)nc2ccccc12	1	-55	1	55	x	x
Cc1nc2ccccc2c(=O)n1/N=C/c1ccncc1	83*	15	5	-15	-3	102
CCC1=NN(C(=O)c2ccc(Br)cc2)C(O)(c2ccc(C)cc2)C1 (stereo not drawn)	1	5	4	-5	x	x
Cc1ccc(-n2ncc3c(NCc4cccnc4)ncnc32)cc1C	47*	1	0	-1	-2	104
COCOc1ccc(C=O)c(OCOC)c1	98*	2	-1	-2	-1	100
COc1ccc(CNS(=O)(=O)CCNCCc2ccccc2)cc1	x	14	-2	-14	x	x
O=c1cc[nH]c2ccc(OC(F)(F)F)cc12	86*	16	-2	-16	-1	100
COc1cccc(CC2(CO)CCCN(Cc3cn[nH]c3-c3ccccc3)C2)c1 (stereo not drawn)	99*	22	1	-22	-3	102
CCCCn1c(CNC(=O)C(C)(C)C)nc2ccccc21	83*	6	2	-6	-1	100
SMILES	GRK2 aptamer HTS	SR-BI DiI-HDL act	Rin1-Abl PPI inh	SR-BI DiI inh	GRK2 CP1	FAM quench CP1	others
COc1ccc(/C=C\C(=O)NCc2ccc3c(c2)cc(C)n3C)cc1OC	4	-73	-17	u	x	x
COc1ccc(CCNCc2ccc(OCc3ccccc3)cc2)cc1	58*	12	3	-12	-8	98
CCn1nc(C(=O)Nc2cccc(C(F)(F)F)c2)c(Cl)c1Cl	53*	-42	3	42	1	102
C[C@@H]1CN([C@H](C)CO)C(=O)c2cc(Br)cnc2O[C@@H]1CN(C)Cc1ccc(F)cc1	x	x	1	x	x	x
O=C(N/N=C/c1ccccc1O)c1cccc2ccccc12	0	-51	-4	51	x	x
COc1cccc(C(O)c2nc(-c3ccc(OC)nc3)cs2)c1 (stereo not drawn)	x	x	-3	x	x	x
Cc1ccc(OCCn2cc(/C=C(\C#N)C(=O)NCC3CCCO3)c3ccccc32)cc1 (stereo not drawn)	2	-54	1	54	x	x
c1ccc2sc(N3CN(CCN4CCOCC4)CN(c4nc5ccccc5s4)C3)nc2c1	31	-9	2	9	-2	101
c1ccc2sc(N3CCOCC3)nc2c1	4	1	-6	-1	x	x
C=CCn1c(SCC(=O)Nc2ncc(Cc3ccc(Br)cc3)s2)nnc1-c1ccncc1	91*	17	1	-17	7	97
O=C(C[C@@H]1C/C=C\CCCC(=O)OC[C@@H]2CCCN2C1=O)NCCO	0	2	-2	-2	x	x
COc1ccc(S(=O)(=O)NCc2ccc3c(c2)cc(C)n3C)cc1	0	41	-2	-41	x	x
O=C(Nc1ccc(F)cc1)c1cc2cc(Cl)ccc2[nH]1	58*	-12	3	12	x	x	GRK2 CP2=-25;FAM quench SP=100
CCN(CC)C(=O)Cn1cc(S(=O)(=O)CC(=O)Nc2cc(OC)ccc2OC)c2ccccc21	71*	-40	2	40	x	x	GRK2 CP2=-24;FAM quench SP=99
O=C1C=CN(C2OC(CO)C(O)C2O)C(=O)C1 (stereo not drawn)	x	x	2	x	x	x
Cc1cccc(C(=O)OCC(=O)c2ccc3c(c2)NC(=O)CO3)c1	2	0	-4	0	x	x
CCc1ccc2[nH]c(C(=O)Nc3ccc(C)c(F)c3)cc2c1	0	-30	0	30	x	x
CC(=O)Nc1ccc2nc3c(=O)n(C)c(=O)n(C)c3nc2c1	42*	x	-1	x	20	78
CCc1ccccc1NC(=O)CCS(=O)(=O)c1ccc(C)cc1	0	7	0	-7	x	x
CC(=O)Nc1ccc(-c2c(C)cc3oc(=O)cc(-c4ccccc4)c3c2C)cc1	0	-67	-1	67	x	x
COc1ccccc1CNC(=O)COC(=O)c1cc(-c2ccco2)nc2ccccc12	49*	-36	3	36	34	97
